Measurements from PMC4894453 (Scientific Reports, 2014).
Converted amounts (≈) assume the structure as drawn. Read-outs that look alike come from different tables or passages of the source.

Experiments:
[1] = tested on: Bacillus subtilis ATCC 23857; test: MIC, microbroth dilution, Bacillus subtilis; type: cell-based; conditions: for MIC against Gram-positive bacteria, BS: Bacillus subtilis ATCC 23857, 18–20 h; for MIC: Bacillus subtilis, ATCC23857, read-out: MIC against Gram-positive bacteria, BS
In short: (§1)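 CLSI microbroth dilution in Mueller-Hinton broth. Test compound at final 200–0.1 μg/ml, diluted from 10 mg/ml DMSO stocks. Plates incubated 18–20 h. MIC is the lowest concentration preventing visible growth.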

[2] = tested on: Vero cells (kidney epithelial cells; ATCC CCL-81); test: Cytotoxicity, CellTiter-Glo viability; type: cell-based; conditions: for Cytotox IC50: Vero kidney cells, 72 h, 50% reduction of viability; for Selectivity index: Cytotox IC50/MIC against methicillin-susceptible S. aureus Newman
In short: (§2)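 Vero kidney epithelial cells exposed 72 h to test compound (final 200–0.1 μg/ml in DMEM; diluted from 10 mg/ml DMSO stocks). Viability read by CellTiter-Glo luminescence. IC50 is the concentration giving 50% viability loss, from curve fitting. Selectivity index is the cytotoxic IC50 divided by the MIC against S. aureus Newman.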

[3] = tested on: Streptococcus pneumoniae R6; test: MIC, microbroth dilution, Streptococcus pneumoniae; type: cell-based; conditions: for MIC against Gram-positive bacteria, SPn: Streptococcus pneumoniae R6, 18–20 h; for MIC: Streptococcus pneumoniae, R6, read-out: MIC against Gram-positive bacteria, SPn
In short: as §1

[4] = tested on: Streptococcus pyogenes ATCC 700294; test: MIC, microbroth dilution, Streptococcus pyogenes; type: cell-based; conditions: for MIC against Gram-positive bacteria, SP: Streptococcus pyogenes ATCC 700294, 18–20 h; for MIC: Streptococcus pyogenes, ATCC700294, read-out: MIC against Gram-positive bacteria, SP
[5] = tested on: erythrocytes of defibrinated sheep blood; test: Hemolysis assay; type: cell-based; conditions: sheep erythrocytes 5% in PBS, 37°C, 90 min
In short: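 Defibrinated sheep blood spun at 350 rcf for 20 min; plasma and buffy coat discarded. Erythrocytes washed three times in PBS pH 7.4, then made to a 5% v/v suspension. Suspension mixed 1:1 with two-fold serial dilutions of test compound, with Triton X-100 as positive control. Incubated 37°C for 90 min and centrifuged; supernatant OD540 read. Lysis = (sample − blank)/positive control; EC50 from curve fitting.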

[6] = tested on: Bacillus anthracis sterne; test: microbe, parasite or virus in culture; type: cell-based; conditions: for MIC against Gram-positive bacteria, BA: 18–20 h; for MIC: Bacillus anthracis, read-out: MIC against Gram-positive bacteria, BA
[7] = tested on: Clostridium difficile BAA 1803; test: MIC, microbroth dilution, anaerobic, Clostridium difficile; type: cell-based; conditions: Brain-heart infusion broth, 24 h, anaerobic; for MIC against Gram-positive bacteria, CD: Clostridium difficile BAA 1803
[8] = tested on: methicillin-resistant Staphylococcus aureus N315; test: MIC, microbroth dilution, MRSA; type: cell-based; conditions: for MIC against Gram-positive bacteria, MRSA: S. aureus N315, 18–20 h; for MIC: Staphylococcus aureus, MRSA, read-out: MIC against Gram-positive bacteria, MRSA
In short: as §1

[9] = tested on: methicillin-susceptible Staphylococcus aureus Newman; test: MIC, microbroth dilution, MSSA; type: cell-based; conditions: S. aureus Newman; 18–20 h
In short: as §1

[10] = tested on: Enterococcus faecalis ATCC 33186; test: MIC, microbroth dilution, Enterococcus faecalis; type: cell-based; conditions: for MIC against Gram-positive bacteria, EF: Enterococcus faecalis ATCC 33186; for MIC: Enterococcus faecalis
[11] = tested on: panel of clinical relevant Gram-positive pathogens; test: MIC, statements over the Gram-positive panel; type: cell-based; conditions: read-out: MIC over the Gram-positive panel
[12] = tested on: S. aureus Newman; test: Macromolecular synthesis, radiolabelled precursors; type: cell-based, Staphylococcus aureus; conditions: 1 and 4 × MIC, 20 min
In short: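 Three independent S. aureus Newman cultures grown to mid-log phase (OD600 ≈ 0.3), then pulsed with 1 μCi/mL [methyl-3H]thymidine, [5,6-3H]uridine or [4,5-3H]leucine. After 5 min, test compound added at 1 and 4× its Newman MIC for 20 min at 37°C. Cold 10% TCA precipitates collected on GF/C filters, washed with 95% ethanol and counted by scintillation; expressed as relative percent activity. Controls: novobiocin, rifampicin, tetracycline.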

[13] = tested on: S. aureus Newman; test: Membrane permeability by flow cytometry with propidium iodide; type: cell-based, Staphylococcus aureus; conditions: 10 μM, 30 min, concentrations causing dissipation of the membrane potential
In short: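 S. aureus Newman grown in Mueller-Hinton II broth to OD600 ≈ 0.3 and exposed to test compound at 10 μM for 30 min. Propidium iodide (10 μM) added for 10 min in the dark. Flow cytometry: 10,000 events, 488 nm excitation, red fluorescence; event histograms compared. Thioridazine at 100 μg/mL served as positive control.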

[14] = tested on: S. aureus Newman; test: Membrane potential by flow cytometry with DiOC2; type: cell-based, Staphylococcus aureus; conditions: DiOC2(3); for dissipation of the membrane potential: 10 μM, 30 min
In short: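 Exponential-phase S. aureus Newman (OD600 ≈ 0.3, Mueller-Hinton II broth) treated with test compound at 100, 10 or 1 μM for 30 min at 37°C. Cells stained 5 min with 30 μM DiOC2(3) and run on flow cytometry (10,000 events, 488 nm excitation, green and red emission). Red/green fluorescence ratio histograms compared. CCCP was the positive control; at least two independent samples.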

[15] = Cytotoxicity, CellTiter-Glo viability; type: cell-based; conditions: African green monkey, Vero cells (kidney epithelial cells; ATCC CCL-81)
In short: as §2

Compound | MIC against Gram-positive bacteria, BS [1] [µg/mL] | Cytotox IC50 [2] [µg/mL] | MIC against Gram-positive bacteria, SPn [3] [µg/mL] | MIC against Gram-positive bacteria, SP [4] [µg/mL] | Hemolysis EC50 [5] [µg/mL] | MIC against Gram-positive bacteria, BA [6] [µg/mL] | MIC against Gram-positive bacteria, CD [7] [µg/mL] | MIC against Gram-positive bacteria, MRSA [8] [µg/mL] | MIC against Gram-positive bacteria, MSSA [9] [µg/mL] | MIC against Gram-positive bacteria, EF ([10]; Mueller-Hinton broth, 18–20 h) [µg/mL] | MIC [1] [µg/mL] | Selectivity index [2] | MIC [3] [µg/mL] | MIC [4] [µg/mL] | MIC [11] [µg/mL] | biosynthesis of DNA, RNA and protein [12] | physical integrity of the S. aureus membrane (propidium iodide uptake) [13] | MIC [6] [µg/mL] | dissipation of the membrane potential [14] | MIC [8] [µg/mL] | also measured
CCCCCCC/C=C/C(=O)N1C(=O)/C(=C(\O)C2CCN(C(=O)OC(C)(C)C)CC2)C(=O)[C@H]1CC(C)C [Compound 10, tert-butyl4-((Z)-((R)-1-((E)-dec-2-enoyl)-5-isobutyl-2,4-dioxopyrrolidin-3-ylidene)(hydroxy)methyl) piperidine-1-carboxylate] | 1.56 (≈ 3.01 µM) | 14.22 | 3.13 (≈ 6.03 µM) | 3.13 (≈ 6.03 µM) | 61.61 | 0.78 (≈ 1.5 µM) | 0.25 (≈ 0.482 µM) | 0.2 (≈ 0.386 µM) | 0.40 (≈ 0.771 µM) | 0.39 (≈ 0.752 µM) | – | – | – | – | – | – | – | – | – | – | –
CCCCCCC/C=C/C(=O)N1C(=O)/C(=C(\O)c2ccc(F)cc2)C(=O)C1CC(C)C (centres unmarked) [Compound 13, (Z)-1-((E)-dec-2-enoyl)-3-((4-fluorophenyl)(hydroxy)methylene)-5-isobutylpyrrolidine-2,4-dione] | – | – | – | – | – | – | – | – | – | – | 0.39 (≈ 0.908 µM) | 67 | 12.5 (≈ 29.1 µM) | 6.25 (≈ 14.6 µM) | < 1 | reduced | did not disrupt the physical integrity | 0.39 (≈ 0.908 µM) | reduced the membrane potential in a manner similar to reutericyclin | < 0.1 | MIC ([7]; Clostridioides difficile, BAA1803, 24 h, read-out: MIC against Gram-positive bacteria, CD, Clostridium difficile BAA 1803): < 0.03 µg/mL; MIC ([10]; ATCC33186, read-out: MIC against Gram-positive bacteria, EF, Enterococcus faecalis ATCC 33186, Mueller-Hinton broth, 18–20 h): 0.2 µg/mL (≈ 0.466 µM)
C/C(O)=C1\C(=O)C(CC(C)C)N(C(=O)CCCCCc2ccccc2)C1=O (centres unmarked) [Compound 5, (Z)-3-(1-hydroxyethylidene)-5-isobutyl-1-(6-phenylhexanoyl)pyrrolidine-2,4-dione] | – | – | – | – | – | – | – | – | – | 0.78 (≈ 2.1 µM) | 1.56 (≈ 4.2 µM) | 14 | 0.78 (≈ 2.1 µM) | 3.13 (≈ 8.43 µM) | – | reduced | did not disrupt the physical integrity | > 200 | slightly lower than reutericyclin | < 0.1 | fold improvement in activity over reutericyclin ([3]; Strep. pneumoniae): 4 fold; fold improvement in activity over reutericyclin ([4]; Strep. pyogenes): 2 fold; fold improvement in activity over reutericyclin ([8]; MRSA N315): 4 fold
CC(=O)C1=C(O)C(CC(C)C)NC1=O (centres unmarked) [Compound 2, 3-acetyl-4-hydroxy-5-isobutyl-1H-pyrrol-2(5H)-one] | – | – | – | – | – | – | – | – | – | – | > 200 | 1 | > 200 | > 200 | > 200 | – | – | > 200 | – | > 200 | IC50 at 72 h [15]: 217 µg/mL (≈ 1100 µM); effect on the membrane potential ([14]; up to 100 μM): failed to affect the membrane potential; MIC ([10]; ATCC33186, read-out: MIC against Gram-positive bacteria, EF): > 200 µg/mL
(Z)-1-((E)-dec-2-enoyl)-3-(1-hydroxyethylidene)-5-isobutylpyrrolidine-2,4-dione [Compound 1, reference compound] | 0.39 | 7.46 | 3.13 | 6.25 | 27.87 | 0.20 | 0.09 | 0.4 | 0.78 | 0.20 | – | – | – | – | – | reduced | did not disrupt the physical integrity | – | – | – | Cytotox IC50 ([2]; listed as reutericyclin): 7.5 µg/mL; dissipation of the membrane potential ([14]; listed as reutericyclin): completely dissipated
